The record followed here is ChEMBL document CHEMBL4706504, “Hit-to-lead optimization of a latency-associated nuclear antigen inhibitor against Kaposi's sarcoma-associated herpesvirus infections” (Eur J Med Chem, 2020).

Active and inactive are the calls of the source. The rule behind the calls is not given here.

In assay [1] the test system is Human gammaherpesvirus 8. In words: Inhibition of Kaposi's sarcoma herpesvirus wild type LANA CTD (934 to 1162 residues) expressed in Escherichia coli BL21 (DE3) assessed as inhibition of LANA interaction with 5'-Dy682-labeled viral DNA LBS1 probe at 250 uM preincubated with LANA CTD for 60 mins followed by addition of DNA probe and measured after 30 mins by Electrophoretic mobility shift assay. The note with it: time 90.0 min. In general terms: In EMSA bound probe runs differently from free probe, usually more slowly.

Assay [2] can be described thus: Inhibition of Kaposi's sarcoma herpesvirus C-terminal His-tagged oligomerization deficient LANA DBD (1008 to 1146 residues) K1055E/K1138S/K1140D/K1141D/R1039Q/R1040Q/A1121E/K1109A/D1110A mutant expressed in Escherichia coli BL21(DE3) assessed as inhibition of LANA interaction with fluorescently-labelled viral DNA LBS3 probe preincubated with LANA-DBD for 60 mins followed by addition of DNA probe and measured after 90 mins by flourescence polarization assay. Further details: species or system Human gammaherpesvirus 8. The method in brief: (§1)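 FP competition of DNA binding, using the oligomerization-deficient LANA DBD mutant (aa 1008-1146, nine point mutations). Probes were LBS1, LBS2 or LBS3. Values are IC50 from the average of duplicates ± standard deviation.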

Assay [3] can be described thus: Inhibition of Kaposi's sarcoma herpesvirus wild type LANA CTD (934 to 1162 residues) expressed in Escherichia coli BL21 (DE3) assessed as inhibition of LANA interaction with 5'-Dy682-labeled viral DNA LBS1 probe preincubated with LANA CTD for 60 mins followed by addition of DNA probe and measured after 30 mins by Electrophoretic mobility shift assay. On the set-up: species or system Human gammaherpesvirus 8. The method in brief:
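GST-tagged KSHV LANA CTD (aa934-1162), wild type and unmutated, binding an LBS1 probe in EMSA. Compounds were first screened at a single fixed final concentration, then run in a dose-response EMSA. LANA-DNA complex (upper) band intensities were normalized to 0-100% inhibition. IC50 came from a four-parameter dose-response fit.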

Assay [4] can be described thus: Inhibition of Kaposi's sarcoma herpesvirus C-terminal His-tagged oligomerization deficient LANA DBD (1008 to 1146 residues) K1055E/K1138S/K1140D/K1141D/R1039Q/R1040Q/A1121E/K1109A/D1110A mutant expressed in Escherichia coli BL21(DE3) assessed as inhibition of LANA interaction with fluorescently-labelled viral DNA LBS1 probe preincubated with LANA-DBD for 60 mins followed by addition of DNA probe and measured after 90 mins by flourescence polarization assay. On the set-up: species or system Human gammaherpesvirus 8. In a few lines:
as §1

Assay [5] can be described thus: Inhibition of Kaposi's sarcoma herpesvirus C-terminal His-tagged oligomerization deficient LANA DBD (1008 to 1146 residues) K1055E/K1138S/K1140D/K1141D/R1039Q/R1040Q/A1121E/K1109A/D1110A mutant expressed in Escherichia coli BL21(DE3) assessed as inhibition of LANA interaction with 5'-Dy682-labeled viral DNA LBS1 probe preincubated with LANA-DBD for 60 mins followed by addition of DNA probe and measured after 30 mins by Electrophoretic mobility shift assay. On the set-up: species or system Human gammaherpesvirus 8.

The test system of assay [6] is Human gammaherpesvirus 8. In words: Inhibition of Kaposi's sarcoma herpesvirus C-terminal His-tagged oligomerization deficient LANA DBD (1008 to 1146 residues) K1055E/K1138S/K1140D/K1141D/R1039Q/R1040Q/A1121E/K1109A/D1110A mutant expressed in Escherichia coli BL21(DE3) assessed as inhibition of LANA interaction with 5'-Dy682-labeled viral DNA LBS1 probe at 500 uM preincubated with LANA-DBD for 60 mins followed by addition of DNA probe and measured after 30 mins by Electrophoretic mobility shift assay. Conditions: time 90.0 min.

Assay [7] can be described thus: Inhibition of Kaposi's sarcoma herpesvirus C-terminal His-tagged oligomerization deficient LANA DBD (1008 to 1146 residues) K1055E/K1138S/K1140D/K1141D/R1039Q/R1040Q/A1121E/K1109A/D1110A mutant expressed in Escherichia coli BL21(DE3) assessed as inhibition of LANA interaction with fluorescently-labelled viral DNA LBS2 probe preincubated with LANA-DBD for 60 mins followed by addition of DNA probe and measured after 90 mins by flourescence polarization assay. On the set-up: species or system Human gammaherpesvirus 8. The method in brief:
as §1

In assay [8] the test system is Human gammaherpesvirus 8. Briefly: Inhibition of Kaposi's sarcoma herpesvirus C-terminal His-tagged oligomerization deficient LANA DBD (1008 to 1146 residues) K1055E/K1138S/K1140D/K1141D/R1039Q/R1040Q/A1121E/K1109A/D1110A mutant expressed in Escherichia coli BL21(DE3) assessed as inhibition of LANA interaction with 5'-Dy682-labeled …. Conditions: dose 250.0 µM, time 90.0 min.

Assay [9] has as its system Human gammaherpesvirus 8. In words: Inhibition of Kaposi's sarcoma herpesvirus C-terminal His-tagged oligomerization deficient LANA DBD (1008 to 1146 residues) K1055E/K1138S/K1140D/K1141D/R1039Q/R1040Q/A1121E/K1109A/D1110A mutant expressed in Escherichia coli BL21(DE3) assessed as inhibition of LANA interaction with 5'-Dy682-labeled viral DNA LBS1+2+3 probe at 125 uM preincubated with LANA-DBD for 60 mins followed by addition of DNA probe and measured after 30 mins by Electrophoretic mobility shift assay. Conditions: time 90.0 min. In a few lines:
(§2)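 EMSA with the LANA DBD mutant as a dose-dependent test against higher-order complexes. Combined probes were LBS1+2 and LBS2+1+3. Inhibition was judged from loss of the LANA-DNA complex band.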

The subject of assay [10] is Human gammaherpesvirus 8. In words: Inhibition of Kaposi's sarcoma herpesvirus C-terminal His-tagged oligomerization deficient LANA DBD (1008 to 1146 residues) K1055E/K1138S/K1140D/K1141D/R1039Q/R1040Q/A1121E/K1109A/D1110A mutant expressed in Escherichia coli BL21(DE3) assessed as inhibition of LANA interaction with 5'-Dy682-labeled viral DNA LBS1+2 probe at 62.5 uM preincubated with LANA-DBD for 60 mins followed by addition of DNA probe and measured after 30 mins by Electrophoretic mobility shift assay. The note with it: time 90.0 min. The method in brief:
as §2

Assay [11] concerns Human gammaherpesvirus 8. In words: Binding affinity to Kaposi's sarcoma herpesvirus C-terminal His-tagged oligomerization deficient LANA DBD (1008 to 1146 residues) K1055E/K1138S/K1140D/K1141D/R1039Q/R1040Q/A1121E/K1109A/D1110A mutant expressed in Escherichia coli BL21(DE3) at 500 uM by STD-NMR analysis.

The inhibition is the drop in the measured response relative to a control, in per cent. As usually defined, the IC50 is the concentration needed to halve the response being measured. As to `O=C(O)c1ccc(-c2cn(-c3cccnc3)nn2)cc1`, in assay [1], the inhibition result is “inactive”. Moreover, the IC50 in assay [2] is 19 µM; in assay [3], 435 µM; in [4], 20 µM; in assay [5] it was 426 µM; in [7], 17 µM. The inhibition in assay [6] was determined as 82%.

As for `O=C(O)c1ccc(-c2cn(-c3cnccc3-c3ccccc3)nn2)cc1`, the inhibition entry in assay [1] and in [8] was “inactive” throughout. In addition, the IC50 in [2] was 42 µM; in assay [4], 52 µM; in assay [7], 18 µM. In addition, the inhibition in [6] worked out at 100%.

With `Cc1ccc2cncc(-n3cc(-c4ccc(C(=O)O)cc4)nn3)c2c1`, the inhibition entry in assay [1], in assay [9] and in [10] was “Active” throughout. Besides, the IC50 in [2] was found to be 8 µM; in assay [3], 60 µM; in assay [4] it was 9 µM; in assay [5] it was 53 µM; in assay [7] it was 8 µM. In addition, the outcome in [11] was Active. For the same compound, in [6], the inhibition worked out at 100%.
